Source: ChEMBL document CHEMBL4680287, “Ibrexafungerp: An orally active β-1,3-glucan synthesis inhibitor” (Bioorg Med Chem Lett, 2021)
≈ marks a conversion by molar mass, not a printed value.

Legend:
[1] = Inhibition of beta-1,3-glucan synthase in Candida albicans MY1055 microsomal membrane assessed as inhibition of TCA-insoluble material formation using UDP-[3H]-glucose as substrate incubated for 2 hrs in presence of GTP by radioactivity-based assay; assay type: microsomes, Microsome
In short: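 GS IC50 measured using Candida albicans MY1055 microsomal membrane fragments as the enzyme source.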

Candida albicans [2] = assay: Antifungal activity against Candida albicans MY1055 assessed as fungal growth inhibition measured after 24 hrs by liquid microdilution method; assay type: functional
In short: (§1)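 Broth microdilution per CLSI protocols in RPMI medium. Read-out is the MIC, the lowest concentration completely inhibiting fungal growth. Run without serum and with added serum.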

Aspergillus fumigatus [3] = assay: Antifungal activity against Aspergillus fumigatus MF5668 assessed inhibition of fungal growth by measuring morphological changes measured after 24 hrs by microscopy; assay type: functional; conditions: read-out: MEC
In short: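 Microdilution per CLSI protocols in RPMI medium. Read-out is the minimum effective concentration (MEC). Run without serum and with 50% human serum.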

Candida albicans [4] = assay: Antifungal activity against Candida albicans MY1055 assessed as fungal growth inhibition measured after 24 hrs in presence of 50% mouse serum by liquid microdilution method; assay type: functional; in short: as §1
Candida albicans [5] = assay: Antifungal activity against Candida albicans MY1055 infected in DBA/2 mouse model of disseminated candidiasis assessed as reduction in fungal burden in kidney by measuring log change in colony forming units at […], po bid for 7 days by TOKA; assay type: functional; conditions: time 7 day
In short: (§2)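 Murine disseminated candidiasis model (TOKA) in mice challenged with C. albicans MY1055 at 2.44 x 10^4 CFU/mouse. Dosed PO, or IP where stated. Kidneys collected aseptically 7 days after challenge and CFUs/g counted. Change in log CFU/g is relative to sham-treated controls; significance by two-tailed t test. Clearance is the percentage of kidneys below the detection limit.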

Candida albicans [6] = assay: Antifungal activity against Candida albicans MY1055 infected in DBA/2 mouse model of disseminated candidiasis assessed as reduction in fungal burden in kidney by measuring log change in colony forming units at 0.125 mg/kg, po bid for 7 days by TOKA; assay type: functional; conditions: time 7 day; in short: as §2
Candida albicans [7] = assay: Antifungal activity against Candida albicans MY1055 infected in DBA/2 mouse model of disseminated candidiasis assessed as reduction in fungal burden in kidney by measuring log change in colony forming units at 0.03 mg/kg, po bid for 7 days by TOKA; assay type: functional; conditions: time 7 day; in short: as §2
Candida albicans [8] = assay: Antifungal activity against Candida albicans MY1055 infected in DBA/2 mouse model of disseminated candidiasis assessed as reduction in fungal burden in kidney by measuring log change in colony forming units at 0.5 mg/kg, ip bid for 7 days by TOKA; assay type: functional; conditions: time 7 day; in short: as §2
Candida albicans [9] = assay: Antifungal activity against Candida albicans MY1055 infected in DBA/2 mouse model of disseminated candidiasis assessed as reduction in fungal burden in kidney by measuring log change in colony forming units at 0.125 mg/kg, ip bid for 7 days by TOKA; assay type: functional; conditions: time 7 day; in short: as §2
Candida albicans [10] = assay: Antifungal activity against Candida albicans MY1055 infected in DBA/2 mouse model of disseminated candidiasis assessed as reduction in fungal burden in kidney by measuring log change in colony forming units at 0.03 mg/kg, ip bid for 7 days by TOKA; assay type: functional; conditions: time 7 day; in short: as §2
Candida albicans [11] = assay: Antifungal activity against Candida albicans MY1055 infected in DBA/2 mouse model of disseminated candidiasis assessed as reduction in fungal burden in kidney by measuring log change in colony forming units at 0.0078 mg/kg, ip bid for 7 days by TOKA; assay type: functional; conditions: time 7 day; in short: as §2
Candida albicans [12] = assay: Antifungal activity against Candida albicans MY1055 infected in ip dosed DBA/2 mouse model of disseminated candidiasis assessed as reduction in fungal burden in kidney administered bid for 7 days by TOKA; assay type: functional; conditions: 168 h, time 7 day; in short: as §2
Aspergillus fumigatus [13] = assay: Antifungal activity against Aspergillus fumigatus MF5668 infected in DBA/2N mouse assessed as mouse survival at 2 mg/kg, ip bid administered for 7 days starting from 15 to 30 mins post infection and measured up to 21 days relative to control; assay type: functional; conditions: 168 h, time 7 day
In short: (§3)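 DBA/2N mice were infected IV with A. fumigatus MF5668 (6.7 x 10^5 CFU/mouse) and treated IP bid for 7 days. Percent survival per dose group was scored at the end of the 21-day survival model and compared with the sham-treated control group.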

Aspergillus fumigatus [14] = assay: Antifungal activity against Aspergillus fumigatus MF5668 infected in DBA/2N mouse assessed as mouse survival at 0.5 mg/kg, ip bid administered for 7 days starting from 15 to 30 mins post infection and measured up to 21 days relative to control; assay type: functional; conditions: 168 h, time 7 day; in short: as §3
Aspergillus fumigatus [15] = assay: Antifungal activity against Aspergillus fumigatus MF5668 infected in DBA/2N mouse assessed as mouse survival at 0.125 mg/kg, ip bid administered for 7 days starting from 15 to 30 mins post infection and measured up to 21 days relative to control; assay type: functional; conditions: 168 h, time 7 day; in short: as §3
Aspergillus fumigatus [16] = assay: Antifungal activity against Aspergillus fumigatus MF5668 infected in DBA/2N mouse assessed as mouse survival at 0.03 mg/kg, ip bid administered for 7 days starting from 15 to 30 mins post infection and measured up to 21 days relative to control; assay type: functional; conditions: 168 h, time 7 day; in short: as §3
Aspergillus fumigatus [17] = assay: Antifungal activity against Aspergillus fumigatus MF5668 infected in ip dosed DBA/2N mouse assessed as 90% mouse survival administered bid administered for 7 days starting from 15 to 30 mins post infection and measured up to 21 days; assay type: functional; conditions: 168 h, time 7 day
Aspergillus fumigatus [18] = assay: Antifungal activity against Aspergillus fumigatus MF5668 infected in DBA/2N mouse assessed as mean survival time at 0.125 mg/kg, ip bid administered for 7 days starting from 15 to 30 mins post infection and measured up to 21 days; assay type: functional; conditions: time 7 day
In short: (§4)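 DBA/2N mice were challenged IV with A. fumigatus MF5668 at 6.7 x 10^5 CFU/mouse, then dosed IP twice daily for 7 days. Survival was followed over a 21-day model, and mean survival time in days was recorded per dose group. A sham-treated control group was run alongside.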

Aspergillus fumigatus [19] = assay: Antifungal activity against Aspergillus fumigatus MF5668 infected in DBA/2N mouse assessed as mean survival time at 0.03 mg/kg, ip bid administered for 7 days starting from 15 to 30 mins post infection and measured up to 21 days; assay type: functional; conditions: time 7 day; in short: as §4
Aspergillus fumigatus [20] = assay: Antifungal activity against Aspergillus fumigatus MF5668 infected in ip dosed DBA/2N mouse assessed as 50% mouse survival administered bid administered for 7 days starting from 15 to 30 mins post infection and measured up to 21 days; conditions: 168 h

`CC[C@H](C)C[C@H](C)CCCCCCCCC(=O)N[C@H]1C[C@@H](O)[C@@H](NCCN)NC(=O)[C@@H]2[C@@H](O)CCN2C(=O)[C@H]([C@H](O)CCN)NC(=O)[C@H]([C@H](O)[C@@H](O)c2ccc(O)cc2)NC(=O)[C@@H]2C[C@@H](O)CN2C(=O)[C@H]([C@@H](C)O)NC1=O` [CASPOFUNGIN] showed an IC50 [1] of 0.001 µg/mL, an MIC (Candida albicans [2]) of 0.06 µg/mL (≈ 0.0549 µM) and a minimal effective concentration (Aspergillus fumigatus [3]) of under 0.03 µg/mL. The MIC (Candida albicans [4]) was 0.25 µg/mL, the Activity (Candida albicans [5]) was -4.2 deltalog10CFU and the Activity (Candida albicans [6]) was -4.2 deltalog10CFU. It also gave an Activity (Candida albicans [7]) of -2.3 deltalog10CFU, an Activity (Candida albicans [8]) of -3.96 deltalog10CFU and an Activity (Candida albicans [9]) of -4 deltalog10CFU. For the same molecule, the Activity (Candida albicans [10]) was -3.28 deltalog10CFU, the Activity (Candida albicans [11]) was -3.62 deltalog10CFU and the ED99 (Candida albicans [12]) was under 0.0001 mg/kg. The survival at 2 mg/kg (Aspergillus fumigatus [13]) was 90%, the survival at 0.5 mg/kg (Aspergillus fumigatus [14]) was 90% and the survival at 0.125 mg/kg (Aspergillus fumigatus [15]) was 60%. The survival at 0.03 mg/kg (Aspergillus fumigatus [16]) was 50%, the ED90 (Aspergillus fumigatus [17]) was 0.83 mg/kg and the MST (Aspergillus fumigatus [18]) was 14.7 days. For the same molecule, the MST (Aspergillus fumigatus [19]) was 13.1 days and the ED50 (Aspergillus fumigatus [20]) was 0.07 mg/kg.
